Data as given in ChEMBL document CHEMBL4043093, “2-Oxo-3, 4-dihydropyrimido[4, 5-d]pyrimidinyl derivatives as new irreversible pan fibroblast growth factor receptor (FGFR) inhibitors” (Eur J Med Chem, 2017).

Assays:
[1] = target: Serine/threonine-protein kinase RIO1 (Homo sapiens) (UniProt Q9BRS2); assay: Inhibition of wild-type human full length RIOK1 (M1 to K568 residues) expressed in Escherichia coli BL21 assessed as residual activity at 1000 nM after 30 mins by Kinomescan method relative to control
[2] = tested on: Hepatocyte growth factor receptor (Homo sapiens), P08581 [Y1235D]; assay: Inhibition of human partial length MET Y1235D mutant (D1010 to S1367 residues) expressed in Escherichia coli BL21 assessed as residual activity at 1000 nM after 30 mins by Kinomescan method relative to control
In short: (§1)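 KINOMEscan binding panel of 456 kinases, with the test compound at a single concentration of 1 µM. Read-out is Percent Control.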

[3] = target: Serine/threonine-protein kinase Chk2 (Homo sapiens) (UniProt O96017); assay: Inhibition of wild-type human partial length CHEK2 (S253 to E574 residues) expressed in Escherichia coli BL21 assessed as residual activity at 1000 nM after 30 mins by Kinomescan method relative to control
[4] = target: Mitogen-activated protein kinase kinase kinase 11 (Homo sapiens) (UniProt Q16584); assay: Inhibition of wild-type human partial length MLK3 (I77 to W399 residues) expressed in Escherichia coli BL21 assessed as residual activity at 1000 nM after 30 mins by Kinomescan method relative to control
[5] = target: Mitogen-activated protein kinase 4 (Homo sapiens) (UniProt P31152); assay: Inhibition of wild-type human partial length ERK4 (M1 to L365 residues) expressed in Escherichia coli BL21 assessed as residual activity at 1000 nM after 30 mins by Kinomescan method relative to control
[6] = target: Hormonally up-regulated neu tumor-associated kinase (Homo sapiens) (UniProt P57058); assay: Inhibition of wild-type human partial length HUNK (A31 to K354 residues) expressed in Escherichia coli BL21 assessed as residual activity at 1000 nM after 30 mins by Kinomescan method relative to control
[7] = target: Serine/threonine-protein kinase TAO3 (Homo sapiens) (UniProt Q9H2K8); assay: Inhibition of wild-type human partial length TAOK3 (M1 to T316 residues) expressed in HEK293 cells assessed as residual activity at 1000 nM after 30 mins by Kinomescan method relative to control; format: cell-based
[8] = target: Ribosomal protein S6 kinase alpha-5 (Homo sapiens) (UniProt O75582); assay: Inhibition of wild-type human partial length N-terminal RPS6KA5 kinase domain 1 expressed in Escherichia coli BL21 assessed as residual activity at 1000 nM after 30 mins by Kinomescan method relative to control
[9] = target: Megakaryocyte-associated tyrosine-protein kinase (Homo sapiens) (UniProt P42679); assay: Inhibition of wild-type human full length CTK (M43 to P508 residues) expressed in HEK293 cells assessed as residual activity at 1000 nM after 30 mins by Kinomescan method relative to control; format: cell-based
In short: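 Single-concentration screen at 1 µM across a 456-kinase KINOMEscan panel. The read-out is Percent Control for each kinase.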

[10] = target: Serine/threonine-protein kinase Nek9 (Homo sapiens) (UniProt Q8TD19); assay: Inhibition of wild-type human partial length NEK9 (P32 to R328 residues) expressed in Escherichia coli BL21 assessed as residual activity at 1000 nM after 30 mins by Kinomescan method relative to control
[11] = target: Serine/threonine-protein kinase 16 (Homo sapiens) (UniProt O75716); assay: Inhibition of wild-type human partial length STK16 (G11 to I305 residues) expressed in Escherichia coli BL21 assessed as residual activity at 1000 nM after 30 mins by Kinomescan method relative to control
[12] = tested on: Phosphatidylinositol 4,5-bisphosphate 3-kinase catalytic subunit alpha isoform (Homo sapiens), P42336 [Q546K]; assay: Inhibition of human partial length PIK3CA Q546K mutant (R108 to N1068 residues) expressed in HEK293 cells assessed as residual activity at 1000 nM after 30 mins by Kinomescan method relative to control; format: cell-based
In short: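 Single-point screen at a fixed 1 µM, run within a 456-kinase DiscoveRx KINOMEscan panel. Each kinase's read-out is Percent Control, i.e. signal relative to a control without compound. Hits were scored by a Percent Control < 35 cut-off, and an S(35) selectivity score was calculated across the non-mutant kinases.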

[13] = tested on: Epidermal growth factor receptor (Homo sapiens), P00533 [L861Q]; assay: Inhibition of human partial length EGFR L861Q mutant (R669 to V1011 residues) expressed in Escherichia coli BL21 assessed as residual activity at 1000 nM after 30 mins by Kinomescan method relative to control; in short: as §1
[14] = target: Uncharacterized serine/threonine-protein kinase SBK3 (Homo sapiens) (UniProt P0C264); assay: Inhibition of wild-type human partial length SgK110 (L22 to R329 residues) expressed in Escherichia coli BL21 assessed as residual activity at 1000 nM after 30 mins by Kinomescan method relative to control
[15] = target: Phosphatidylinositol 5-phosphate 4-kinase type-2 gamma (Homo sapiens) (UniProt Q8TBX8); assay: Inhibition of wild-type human partial length PIP5K2C (M1 to A421 residues) expressed in HEK293 cells assessed as residual activity at 1000 nM after 30 mins by Kinomescan method relative to control; format: cell-based
[16] = target: Serine/threonine-protein kinase Nek1 (Homo sapiens) (UniProt Q96PY6); assay: Inhibition of wild-type human partial length NEK1 (M1 to K278 residues) expressed in Escherichia coli BL21 assessed as residual activity at 1000 nM after 30 mins by Kinomescan method relative to control
[17] = target: Tyrosine-protein kinase Tec (Homo sapiens) (UniProt P42680); assay: Inhibition of wild-type human partial length TEC (L341 to D620 residues) expressed in Escherichia coli BL21 assessed as residual activity at 1000 nM after 30 mins by Kinomescan method relative to control
[18] = target: Serine/threonine-protein kinase Sgk1 (Homo sapiens) (UniProt O00141); assay: Inhibition of wild-type human partial length SGK (I60 to L431 residues) expressed in HEK293 cells assessed as residual activity at 1000 nM after 30 mins by Kinomescan method relative to control; format: cell-based
[19] = target: Mitogen-activated protein kinase kinase kinase 19 (Homo sapiens) (UniProt Q56UN5); assay: Inhibition of wild-type human partial length YSK4 (T1019 to H1328 residues) expressed in HEK293 cells assessed as residual activity at 1000 nM after 30 mins by Kinomescan method relative to control; format: cell-based
[20] = target: Serine/threonine-protein kinase MRCK gamma (Homo sapiens) (UniProt Q6DT37); assay: Inhibition of wild-type human partial length DMPK2 (S46 to S408 residues) expressed in Escherichia coli BL21 assessed as residual activity at 1000 nM after 30 mins by Kinomescan method relative to control
[21] = target: Ephrin type-A receptor 1 (Homo sapiens) (UniProt P21709); assay: Inhibition of wild-type human partial length EPHA1 (V588 to I913 residues) expressed in Escherichia coli BL21 assessed as residual activity at 1000 nM after 30 mins by Kinomescan method relative to control

Chain of Serine/threonine-protein kinase Sgk1 (Homo sapiens) (O00141 whole entry, the tested form may be a part): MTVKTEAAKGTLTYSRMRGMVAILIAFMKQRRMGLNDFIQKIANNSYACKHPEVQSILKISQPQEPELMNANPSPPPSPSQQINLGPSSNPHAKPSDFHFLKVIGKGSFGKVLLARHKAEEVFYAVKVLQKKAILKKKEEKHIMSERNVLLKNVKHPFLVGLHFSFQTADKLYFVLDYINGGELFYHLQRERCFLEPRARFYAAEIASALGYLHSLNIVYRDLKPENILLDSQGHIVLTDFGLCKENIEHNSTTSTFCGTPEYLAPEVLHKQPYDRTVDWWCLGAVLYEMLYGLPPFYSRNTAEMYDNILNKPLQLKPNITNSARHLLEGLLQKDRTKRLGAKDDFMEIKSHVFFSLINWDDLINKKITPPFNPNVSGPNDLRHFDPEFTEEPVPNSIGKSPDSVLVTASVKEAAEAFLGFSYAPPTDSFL
Chain of Serine/threonine-protein kinase Chk2 (Homo sapiens) (O96017 whole entry, the tested form may be a part): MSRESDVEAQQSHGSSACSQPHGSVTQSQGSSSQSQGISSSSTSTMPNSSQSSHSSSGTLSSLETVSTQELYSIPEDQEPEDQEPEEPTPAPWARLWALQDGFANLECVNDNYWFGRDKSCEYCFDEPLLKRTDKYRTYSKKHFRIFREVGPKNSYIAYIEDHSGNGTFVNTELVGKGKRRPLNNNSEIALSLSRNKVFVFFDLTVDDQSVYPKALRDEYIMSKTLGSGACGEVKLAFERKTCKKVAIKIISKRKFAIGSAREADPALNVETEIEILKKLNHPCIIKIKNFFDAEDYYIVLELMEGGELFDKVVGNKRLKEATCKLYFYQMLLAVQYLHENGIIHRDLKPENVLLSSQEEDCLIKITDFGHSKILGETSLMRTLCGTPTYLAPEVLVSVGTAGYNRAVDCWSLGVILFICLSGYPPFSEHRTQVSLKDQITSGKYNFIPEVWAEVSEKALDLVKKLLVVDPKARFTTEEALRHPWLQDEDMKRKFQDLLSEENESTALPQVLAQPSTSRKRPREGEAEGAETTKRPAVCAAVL
Chain of Megakaryocyte-associated tyrosine-protein kinase (Homo sapiens) (P42679 whole entry, the tested form may be a part): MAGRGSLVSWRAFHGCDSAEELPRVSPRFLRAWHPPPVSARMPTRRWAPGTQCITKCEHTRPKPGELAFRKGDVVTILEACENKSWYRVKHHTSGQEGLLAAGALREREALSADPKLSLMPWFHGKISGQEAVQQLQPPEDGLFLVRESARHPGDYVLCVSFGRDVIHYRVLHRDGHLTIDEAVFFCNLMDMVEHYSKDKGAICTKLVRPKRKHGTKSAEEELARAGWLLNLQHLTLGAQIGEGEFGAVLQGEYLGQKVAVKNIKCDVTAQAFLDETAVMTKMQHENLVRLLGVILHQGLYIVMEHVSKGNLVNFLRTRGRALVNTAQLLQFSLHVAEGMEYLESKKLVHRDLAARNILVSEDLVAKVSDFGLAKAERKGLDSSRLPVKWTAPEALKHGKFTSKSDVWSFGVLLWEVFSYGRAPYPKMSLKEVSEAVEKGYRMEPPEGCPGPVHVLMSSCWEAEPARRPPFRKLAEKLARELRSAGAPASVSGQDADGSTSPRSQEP
Chain of Serine/threonine-protein kinase RIO1 (Homo sapiens) (Q9BRS2 whole entry, the tested form may be a part): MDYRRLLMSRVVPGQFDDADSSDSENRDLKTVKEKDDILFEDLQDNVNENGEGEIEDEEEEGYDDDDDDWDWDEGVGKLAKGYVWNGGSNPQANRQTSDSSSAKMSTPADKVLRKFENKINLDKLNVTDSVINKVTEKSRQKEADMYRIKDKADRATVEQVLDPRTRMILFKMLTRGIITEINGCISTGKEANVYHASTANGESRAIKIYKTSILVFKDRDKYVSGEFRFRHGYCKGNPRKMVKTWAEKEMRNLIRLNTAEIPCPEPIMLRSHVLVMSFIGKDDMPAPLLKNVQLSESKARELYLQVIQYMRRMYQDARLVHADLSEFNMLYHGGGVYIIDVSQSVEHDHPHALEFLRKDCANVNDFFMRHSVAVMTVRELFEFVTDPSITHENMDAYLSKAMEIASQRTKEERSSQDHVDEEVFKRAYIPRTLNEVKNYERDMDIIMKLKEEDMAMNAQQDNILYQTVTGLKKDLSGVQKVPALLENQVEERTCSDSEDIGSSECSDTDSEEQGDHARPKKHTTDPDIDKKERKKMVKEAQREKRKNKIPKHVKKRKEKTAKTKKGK
Chain of Mitogen-activated protein kinase kinase kinase 19 (Homo sapiens) (Q56UN5 whole entry, the tested form may be a part): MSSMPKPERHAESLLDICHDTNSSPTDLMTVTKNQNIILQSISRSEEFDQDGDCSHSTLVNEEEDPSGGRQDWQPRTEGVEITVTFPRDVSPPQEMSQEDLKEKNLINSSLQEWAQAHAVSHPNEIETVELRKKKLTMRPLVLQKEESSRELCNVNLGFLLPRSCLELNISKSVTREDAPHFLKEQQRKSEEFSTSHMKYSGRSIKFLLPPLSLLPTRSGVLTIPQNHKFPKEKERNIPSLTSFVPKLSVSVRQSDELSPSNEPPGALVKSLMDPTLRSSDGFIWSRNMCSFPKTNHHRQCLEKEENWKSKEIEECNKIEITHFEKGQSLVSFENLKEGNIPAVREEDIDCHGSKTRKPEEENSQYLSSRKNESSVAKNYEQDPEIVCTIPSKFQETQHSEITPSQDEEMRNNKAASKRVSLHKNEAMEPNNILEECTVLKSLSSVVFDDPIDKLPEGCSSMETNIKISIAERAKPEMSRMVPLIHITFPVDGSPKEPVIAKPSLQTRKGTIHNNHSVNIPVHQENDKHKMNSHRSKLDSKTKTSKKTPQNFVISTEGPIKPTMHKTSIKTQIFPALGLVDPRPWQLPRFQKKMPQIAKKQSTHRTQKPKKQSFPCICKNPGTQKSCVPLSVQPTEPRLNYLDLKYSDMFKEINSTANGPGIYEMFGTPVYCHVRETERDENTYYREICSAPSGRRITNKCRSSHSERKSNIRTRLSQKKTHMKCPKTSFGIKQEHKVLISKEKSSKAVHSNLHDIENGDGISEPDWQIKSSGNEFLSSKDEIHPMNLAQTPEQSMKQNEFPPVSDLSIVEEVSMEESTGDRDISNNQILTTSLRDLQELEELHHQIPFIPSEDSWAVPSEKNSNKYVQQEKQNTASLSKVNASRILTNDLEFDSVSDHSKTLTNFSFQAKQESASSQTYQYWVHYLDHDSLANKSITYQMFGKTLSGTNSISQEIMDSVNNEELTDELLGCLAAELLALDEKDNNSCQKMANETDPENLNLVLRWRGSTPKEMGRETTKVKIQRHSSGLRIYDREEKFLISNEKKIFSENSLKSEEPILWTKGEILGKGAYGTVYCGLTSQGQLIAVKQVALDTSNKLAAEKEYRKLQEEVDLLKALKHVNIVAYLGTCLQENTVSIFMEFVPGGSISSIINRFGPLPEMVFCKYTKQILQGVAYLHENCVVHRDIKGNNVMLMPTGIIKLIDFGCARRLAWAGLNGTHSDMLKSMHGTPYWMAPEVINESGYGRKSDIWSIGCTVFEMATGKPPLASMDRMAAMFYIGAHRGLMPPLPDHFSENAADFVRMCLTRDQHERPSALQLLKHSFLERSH
Chain of Serine/threonine-protein kinase Nek1 (Homo sapiens) (Q96PY6 whole entry, the tested form may be a part): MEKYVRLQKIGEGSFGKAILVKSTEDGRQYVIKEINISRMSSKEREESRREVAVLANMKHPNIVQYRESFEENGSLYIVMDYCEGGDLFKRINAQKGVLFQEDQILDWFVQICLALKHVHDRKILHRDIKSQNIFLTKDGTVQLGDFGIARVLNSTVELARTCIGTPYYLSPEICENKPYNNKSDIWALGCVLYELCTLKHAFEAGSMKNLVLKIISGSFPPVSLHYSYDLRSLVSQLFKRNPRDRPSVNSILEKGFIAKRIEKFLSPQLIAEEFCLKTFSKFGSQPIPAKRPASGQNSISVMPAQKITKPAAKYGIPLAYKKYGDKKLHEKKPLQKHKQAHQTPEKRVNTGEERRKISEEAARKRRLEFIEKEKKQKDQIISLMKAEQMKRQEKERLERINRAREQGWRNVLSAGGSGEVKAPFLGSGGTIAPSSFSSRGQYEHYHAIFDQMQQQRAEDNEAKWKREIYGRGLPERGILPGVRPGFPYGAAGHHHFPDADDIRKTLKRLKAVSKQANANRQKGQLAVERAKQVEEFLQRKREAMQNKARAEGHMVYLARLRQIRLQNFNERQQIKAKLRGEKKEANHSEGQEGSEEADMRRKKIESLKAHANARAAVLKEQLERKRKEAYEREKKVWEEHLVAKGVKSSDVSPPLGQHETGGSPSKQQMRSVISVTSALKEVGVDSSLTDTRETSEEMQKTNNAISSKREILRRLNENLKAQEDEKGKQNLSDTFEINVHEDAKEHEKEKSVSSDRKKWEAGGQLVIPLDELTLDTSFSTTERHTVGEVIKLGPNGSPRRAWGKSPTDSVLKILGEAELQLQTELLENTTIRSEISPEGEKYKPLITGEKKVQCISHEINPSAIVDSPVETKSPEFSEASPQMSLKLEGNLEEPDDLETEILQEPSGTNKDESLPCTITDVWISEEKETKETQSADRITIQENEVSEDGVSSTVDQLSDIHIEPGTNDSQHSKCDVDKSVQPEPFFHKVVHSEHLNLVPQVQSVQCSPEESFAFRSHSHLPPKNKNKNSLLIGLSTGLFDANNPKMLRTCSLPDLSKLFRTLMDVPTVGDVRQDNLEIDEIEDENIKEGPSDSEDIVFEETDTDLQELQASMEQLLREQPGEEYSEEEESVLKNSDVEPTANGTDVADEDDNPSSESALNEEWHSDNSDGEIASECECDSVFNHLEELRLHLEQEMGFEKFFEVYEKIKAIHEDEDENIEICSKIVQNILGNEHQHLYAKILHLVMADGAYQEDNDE
Chain of Phosphatidylinositol 5-phosphate 4-kinase type-2 gamma (Homo sapiens) (Q8TBX8 whole entry, the tested form may be a part): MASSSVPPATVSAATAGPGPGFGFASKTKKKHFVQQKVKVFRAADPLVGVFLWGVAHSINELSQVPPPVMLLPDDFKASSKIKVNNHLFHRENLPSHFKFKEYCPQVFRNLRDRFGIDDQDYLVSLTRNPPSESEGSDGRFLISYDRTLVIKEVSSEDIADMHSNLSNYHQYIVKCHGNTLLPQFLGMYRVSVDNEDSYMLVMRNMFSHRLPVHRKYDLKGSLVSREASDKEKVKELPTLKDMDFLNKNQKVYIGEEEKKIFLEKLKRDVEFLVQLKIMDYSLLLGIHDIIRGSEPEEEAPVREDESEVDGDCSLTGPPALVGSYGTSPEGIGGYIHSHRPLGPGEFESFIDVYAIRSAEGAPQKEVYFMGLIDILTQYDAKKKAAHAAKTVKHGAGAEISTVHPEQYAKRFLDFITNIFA

Compound `COc1cc(OC)c(Cl)c(N2Cc3cnc(Nc4ccc(F)cc4)nc3N(C3CCN(C(=O)/C=C/CN(C)C)CC3)C2=O)c1Cl` has an Activity [1] of 99%, an Activity [2] of 100% and an Activity [3] of 100%. It also gave an Activity [4] of 83%, an Activity [5] of 94% and an Activity [6] of 100%. The Activity [7] was 36%, the Activity [8] was 99% and the Activity [9] was 100%. It also gave an Activity [10] of 100%, an Activity [11] of 100% and an Activity [12] of 98%. For the same compound, the Activity [13] was 87%, the Activity [14] was 100% and the Activity [15] was 6.3%. It also gave an Activity [16] of 73%, an Activity [17] of 100% and an Activity [18] of 100%. The Activity [19] was 93%, the Activity [20] was 100% and the Activity [21] was 82%.
